Experimental data as given in ChEMBL document CHEMBL1123786, “Design of nonpeptidal ligands for a peptide receptor: cholecystokinin antagonists” (J Med Chem, 1987).

Tests used:
[1] = target: GABA-A receptor; anion channel; experiment: Displacement of [3H]diazepam from rat brain GABA-A benzodiazepine receptor
[2] = tested on: Mus musculus; experiment: In vivo activity on the basis of the ability to antagonize CCK-8 inhibition of charcoal meal gastric emptying in mice after oral administration; type: functional; settings: Stomach
Outline: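 Oral dosing of mice (N ≥ 10/dose) 1 h before sc CCK-8 at 80 μg/kg. The charcoal meal followed CCK-8 by 5 min, with gastric emptying scored 5 min after that. ED50 was obtained by regression analysis using at least three dose levels.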

[3] = species: Rattus norvegicus; experiment: Selectivity of binding to pancreatic CCK and brain benzodiazepine receptors, ratio of IC50
[4] = target: T1, Cholecystokinin receptor (Rattus norvegicus, UniProt P30551+P30553); type: protein assay
T1 sequence (P30551 whole entry): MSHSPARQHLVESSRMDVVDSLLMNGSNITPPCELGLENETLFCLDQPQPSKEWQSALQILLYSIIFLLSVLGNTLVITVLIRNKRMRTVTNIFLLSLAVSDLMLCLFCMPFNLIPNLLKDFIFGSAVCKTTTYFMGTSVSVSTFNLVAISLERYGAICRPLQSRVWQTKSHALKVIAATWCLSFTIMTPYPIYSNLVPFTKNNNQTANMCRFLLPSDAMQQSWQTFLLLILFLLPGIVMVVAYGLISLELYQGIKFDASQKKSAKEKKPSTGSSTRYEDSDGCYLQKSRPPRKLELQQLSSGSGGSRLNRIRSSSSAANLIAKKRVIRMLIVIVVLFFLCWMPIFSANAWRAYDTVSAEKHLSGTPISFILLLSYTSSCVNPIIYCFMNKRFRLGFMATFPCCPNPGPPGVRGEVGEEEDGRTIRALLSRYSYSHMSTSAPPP
T1 sequence (P30553 whole entry): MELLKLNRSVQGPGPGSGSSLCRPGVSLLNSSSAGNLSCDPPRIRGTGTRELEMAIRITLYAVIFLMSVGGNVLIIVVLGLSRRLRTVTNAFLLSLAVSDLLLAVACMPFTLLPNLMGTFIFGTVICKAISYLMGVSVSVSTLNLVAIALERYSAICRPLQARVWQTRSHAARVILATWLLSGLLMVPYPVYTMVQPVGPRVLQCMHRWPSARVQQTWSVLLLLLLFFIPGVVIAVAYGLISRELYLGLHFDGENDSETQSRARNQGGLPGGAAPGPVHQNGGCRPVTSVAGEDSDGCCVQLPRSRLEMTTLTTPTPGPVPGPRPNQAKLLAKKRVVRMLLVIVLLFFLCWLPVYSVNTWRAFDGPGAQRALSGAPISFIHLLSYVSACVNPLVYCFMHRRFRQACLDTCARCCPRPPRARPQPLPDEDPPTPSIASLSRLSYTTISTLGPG

[5] = tested on: Mus musculus; experiment: In vivo activity on the basis of the ability to antagonize CCK-8 inhibition of charcoal meal gastric emptying in mice after intraperitoneal administration; type: functional; settings: Stomach, ip
Outline: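 Mice dosed intraperitoneally 1 h before CCK-8 (80 μg/kg, sc), N ≥ 10/dose. A charcoal meal was given 5 min after CCK-8 and gastric emptying was measured 5 min later. ED50 was derived by regression from at least three dose levels.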

[6] = target: GABA-A receptor; anion channel; experiment: Displacement of [3H]flunitrazepam from GABA-A benzodiazepine receptor of guinea pig brain; design: species or system Cavia porcellus

SMILES | IC50 [4] | other results
CC(C)C[C@@H]1N[C@H]2N(C1=O)c1ccccc1[C@@]2(O)C[C@@H]1NC(=O)c2ccccc2-n2c1nc1ccccc1c2=O [ASPERLICIN] |  | IC50 [1]: 50 µM; ED50 [2]: > 300 mg/kg; Ratio [3]: 0.028
O=C1[C@@H](Cc2c[nH]c3ccccc23)N=C(c2ccccc2F)c2ccccc2N1CC1CC1 | 2.2 µM | 
CN1C(=O)[C@@H](Cc2c[nH]c3ccccc23)N=C(c2ccccc2)c2ccccc21 | 0.3 µM | 
CN1C(=O)[C@@H](Cc2cn(C)c3ccccc23)N=C(c2ccccc2)c2ccccc21 | 0.1 µM | 
CC1=N[C@H](Cc2c[nH]c3ccccc23)C(=O)Nc2ccccc21 | 48 µM | IC50 [1]: > 100 µM
N#CCCN1C(=O)[C@@H](Cc2c[nH]c3ccccc23)N=C(c2ccccc2F)c2ccccc21 | 0.7 µM | 
O=C1Nc2ccc(Cl)cc2C(c2ccccc2)=N[C@@H]1COCc1ccccc1 | 60 µM | 
O=C1Nc2ccccc2C(c2ccccc2)=N[C@@H]1Cc1c[nH]c2ccccc12 | 1.2 µM | IC50 [1]: > 100 µM; ED50 [2]: > 150 mg/kg
O=C1Nc2ccc(Cl)cc2C(c2ccccc2)=N[C@@H]1Cc1ccc(OCc2ccccc2)cc1 | > 100 µM | 
O=C(O)c1ccccc1C1=N[C@H](Cc2c[nH]c3ccccc23)C(=O)Nc2ccccc21 | 18 µM | 
O=C1Nc2ccccc2C1C[C@H]1N=C(c2ccccc2)c2cc(Cl)ccc2NC1=O (stereo partly drawn) | 24 µM | 
O=C1Nc2ccc(Cl)cc2C(c2ccccc2)N[C@@H]1Cc1c[nH]c2ccccc12 (stereo partly drawn) | 12 µM | 
O=C1[C@@H](Cc2c[nH]c3ccccc23)N=C(c2ccccc2F)c2ccccc2N1CC(F)(F)F | 3.6 µM | 
Fc1ccccc1C1=N[C@H](Cc2c[nH]c3ccccc23)CNc2ccccc21 | 4 µM | 
O=C1Nc2ccc(Cl)cc2C(c2ccccc2)=N[C@@H]1Cc1ccccc1 | 80 µM | 
CCCCCN1C(=O)[C@@H](Cc2c[nH]c3ccccc23)N=C(c2ccccc2F)c2ccccc21 | ~ 100 uM | 
O=C1Nc2ccc(Cl)cc2C(c2ccccc2)=NC1Cc1cccc2ccccc12 (stereo not drawn) | 23 µM | 
O=C1Nc2ccccc2C(c2ccccc2F)=NC1C[C@H]1CNc2ccccc21 (stereo partly drawn) | 17 µM | 
CN1C(=O)[C@@H](Cc2cn(C)c3ccccc23)N=C(c2ccccc2F)c2ccccc21 | 0.36 µM | ED50 [5]: 18 mg/kg; ED50 [2]: 39 mg/kg
O=C(O)CCN1C(=O)[C@@H](Cc2c[nH]c3ccccc23)N=C(c2ccccc2F)c2ccccc21 | 1.4 µM | 

SMILES | IC50 [4] | other results
CC(C)CC(NC(=O)OC(C)(C)C)C(=O)N1CC(CC2N=C(c3ccccc3)c3ccccc3NC2=O)c2ccccc21 (stereo not drawn) | 4.7 µM | 
CN1C[C@@H](CC2N=C(c3ccccc3)c3ccccc3N(C)C2=O)c2ccccc21 (stereo partly drawn) | 13 µM | 
O=C1Nc2ccccc2C(c2ccccc2F)=NC1Cc1c[nH]c2cc(F)ccc12 (stereo not drawn) | 1.3 µM | 
O=C1Nc2ccc(Cl)cc2C(c2ccccc2)=N[C@@H]1Cc1c[nH]c2ccccc12 | 3.4 µM | IC50 [1]: > 100 µM; ED50 [5]: 88 mg/kg; ED50 [2]: > 300 mg/kg
Cc1nnc2n1-c1ccccc1C(c1ccccc1F)=N[C@@H]2Cc1c[nH]c2ccccc12 | 1.2 µM | IC50 [6]: 0.8 µM; ED50 [2]: 76 mg/kg; Ratio [3]: 1.5
O=C1Nc2ccc(Cl)cc2C(c2ccccc2)=NC1Cc1ccc2ccccc2c1 (stereo not drawn) | 49 µM | 
CN(C)CCN1C(=O)[C@@H](Cc2c[nH]c3ccccc23)N=C(c2ccccc2F)c2ccccc21 | ~ 100 uM | 
O=C1Nc2ccccc2C(c2ccccc2)=NC1C[C@H]1CNc2ccccc21 (stereo partly drawn) | 21 µM | 
O=C1Nc2ccccc2C(c2ccccc2F)=NC1Cc1ccsc1 (stereo not drawn) | 33 µM | 
O=C1CN=C(c2ccccc2Cl)c2cc([N+](=O)[O-])ccc2N1 [CLONAZEPAM] | > 100 µM | IC50 [1]: 0.0017 µM; Ratio [3]: > 58000
CN1C(=O)[C@@H](Cc2cn(C(=O)c3ccc(Cl)cc3)c3ccccc23)N=C(c2ccccc2F)c2ccccc21 | 11 µM | 
O=C1Nc2ccccc2C(c2ccccc2F)=NC1C[C@@H]1CNc2ccccc21 (stereo partly drawn) | 11 µM | 
O=C1Nc2ccc(Cl)cc2C(c2ccccc2)=N[C@H]1Cc1c[nH]c2ccccc12 | 32 µM | IC50 [1]: 5.6 µM; ED50 [2]: > 150 mg/kg
CCN1C(=O)[C@@H](Cc2c[nH]c3ccccc23)N=C(c2ccccc2F)c2ccccc21 | 0.3 µM | 
CCOC(=O)CN1C(=O)[C@@H](Cc2c[nH]c3ccccc23)N=C(c2ccccc2F)c2ccccc21 | 8.3 µM | 
O=C1Nc2ccccc2C(c2ccccc2F)=N[C@@H]1Cc1c[nH]c2ccccc12 | 0.5 µM | IC50 [1]: > 100 µM; ED50 [5]: 41 mg/kg; ED50 [2]: 104 mg/kg
O=C1Nc2ccc(Cl)cc2C(c2ccccc2Cl)=N[C@@H]1Cc1c[nH]c2ccccc12 | 5 µM | IC50 [1]: > 180 µM; ED50 [5]: 119 mg/kg; ED50 [2]: > 600 mg/kg
O=C1Nc2ccccc2C(c2ccccc2F)=NC1Cc1c[nH]c2ccc(F)cc12 (stereo not drawn) | 1.4 µM | 
CN1C(=O)[C@@H](Cc2c[nH]c3ccccc23)N=C(c2ccccc2)c2cc(Cl)ccc21 | 1.4 µM | 
O=C(O)CN1C(=O)[C@@H](Cc2c[nH]c3ccccc23)N=C(c2ccccc2F)c2ccccc21 | 0.3 µM | IC50 [1]: > 100 µM; ED50 [2]: 42 mg/kg; Ratio [3]: < 0.003

SMILES | IC50 [4] | other results
O=C1Nc2ccccc2C(c2ccccc2)=NC1Cc1c[nH]c2ccc(Br)cc12 (stereo not drawn) | 2.9 µM | 
CN1C(=O)[C@@H](Cc2cn(Cc3ccccc3)c3ccccc23)N=C(c2ccccc2)c2cc(Cl)ccc21 | ~ 150 uM | 
O=C1[C@H](Cc2c[nH]c3ccccc23)N=C(c2ccccc2)c2cc(Cl)ccc2N1Cc1ccccc1 | > 100 µM | 
O=C1[C@@H](Cc2c[nH]c3ccccc23)N=C(c2ccccc2)c2cc(Cl)ccc2N1Cc1ccccc1 | > 100 µM | 
O=C1Nc2ccccc2C(c2ccccc2F)=N[C@H]1Cc1c[nH]c2ccccc12 | 10.6 µM | 
CN1C(=O)CN=C(c2ccccc2F)c2cc([N+](=O)[O-])ccc21 [FLUNITRAZEPAM] |  | IC50 [1]: 0.0017 µM
CN1C(=O)/C(=C\c2ccsc2)N=C(c2ccccc2)c2ccccc21 | 25 µM | 
CN1C(=O)[C@@H](Cc2c[nH]c3ccccc23)N=C(c2ccccc2F)c2ccccc21 | 0.27 µM | IC50 [6]: > 100 µM; ED50 [5]: 15 mg/kg; ED50 [2]: 25 mg/kg
CC(C)C[C@H]1N=C(c2ccccc2)c2cc(Cl)ccc2NC1=O | 42 µM | 
SC1=Nc2ccc(Cl)cc2C(c2ccccc2)=N[C@@H]1Cc1c[nH]c2ccccc12 | 4.5 µM | 
CC(C)CCN1C(=O)[C@@H](Cc2c[nH]c3ccccc23)N=C(c2ccccc2F)c2ccccc21 | ~ 100 uM | 
CC(=O)N1C(Cc2cn(C)c3ccccc23)C(=O)N(C)c2ccccc2[C@@H]1c1ccccc1F (stereo partly drawn) | ~ 100 uM | 
CN1C(=O)[C@@H](Cc2cn(C)c3ccccc23)N(C(=O)c2ccc(Cl)cc2)C(c2ccccc2F)c2ccccc21 (stereo partly drawn) | > 100 µM | 
O=C1Nc2ccccc2C(c2ccccc2)=NC1C[C@@H]1CNc2ccccc21 (stereo partly drawn) | 3.2 µM | 
CC(C)CC(N)C(=O)N1CC(CC2N=C(c3ccccc3)c3ccccc3NC2=O)c2ccccc21.Cl (stereo not drawn) | 6.6 µM | 
O=C1Nc2ccccc2C(c2ccccc2F)=NC1c1ccsc1 (stereo not drawn) | > 100 µM | 
CN1CC(CC2N=C(c3ccccc3)c3ccccc3N(C)C2=O)c2ccccc21 (stereo not drawn) | 10 µM | 
NC(=O)CN1C(=O)[C@@H](Cc2c[nH]c3ccccc23)N=C(c2ccccc2F)c2ccccc21 | 2.1 µM | 
CN1C(=O)/C(=C/c2ccsc2)N=C(c2ccccc2)c2ccccc21 | 100 µM | 
